Data published in ChEMBL document CHEMBL2150968, “Development of a bifunctional chelating agent containing isothiocyanate residue for one step F-18 labeling of peptides and application for RGD labeling” (Bioorg Med Chem, 2012).

Columns and labels:
[1] = Drug uptake in human U87MG cells overexpressing alphavbeta3 integrin xenografted in BALB/c nude mouse tumor at 11.1 MBq/0.1 mL after 2 hrs by PET/CT imaging in presence of 3 mg/kg c(RGDyk); settings: in vivo
Intestine [2] = experiment: Drug uptake in intestine of BALB/c nude mouse xenografted with human U87MG cells over expressing […] integrin at 0.148 MBq/0.1 mL after 60 mins by gamma counting in presence of 3 mg/kg c(RGDyk); assay type: ADME, organism-based, U-87MG ATCC; parameters: dose 3 mg/kg; settings: in vivo, 1 h
Outline: (§1)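 Male BALB/c nude mice received 2 × 10^5 U87MG human glioma cells s.c. in the right shoulder, 11 days before tracer. Tracer was given by tail vein; blocking groups were co-injected with cold c(RGDyK) 3 mg/kg. Mice were killed at 60 min; organs and blood were weighed and gamma counted, and %ID/g was calculated. n = 8; Student's t-test.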

Bone [3] = experiment: Drug uptake in bone of BALB/c nude mouse xenografted with human U87MG cells over expressing […] integrin at 0.148 MBq/0.1 mL after 60 mins by gamma counting in presence of 3 mg/kg c(RGDyk); assay type: ADME, organism-based, Bone element, U-87MG ATCC; parameters: dose 3 mg/kg; settings: in vivo, 1 h
Outline: as §1

[4] = Drug uptake in human U87MG cells over expressing […] integrin xenografted in BALB/c nude mouse tumor at 11.1 MBq/0.1 mL, iv after 2 hrs by PET/CT imaging; assay type: ADME, organism-based, Neoplasm, U-87MG ATCC; settings: in vivo
Outline: (§2)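 Glioma-xenografted BALB/c nude mice were injected by tail vein; inhibition groups were co-injected with cold c(RGDyK) 3 mg/kg. Under 2% isoflurane, dynamic small-animal PET/CT was acquired at 1 and 2 h, with decay-corrected images. SUV = tissue activity concentration (MBq/mL) / (injected dose (MBq) / body weight (g)). Normal tissue reference was the left shoulder.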

Blood [5] = experiment: Drug uptake in blood of BALB/c nude mouse xenografted with human U87MG cells over expressing […] integrin at 0.148 MBq/0.1 mL, iv after 60 mins by gamma counting; assay type: ADME, organism-based, U-87MG ATCC; settings: in vivo, 1 h
Outline: as §1

[6] = Drug uptake in human U87MG cells overexpressing […] integrin xenografted in BALB/c nude mouse tumor at 11.1 MBq/0.1 mL after 1 hr by PET/CT imaging in presence of 3 mg/kg c(RGDyk); assay type: ADME, organism-based, Neoplasm, U-87MG ATCC; parameters: dose 3 mg/kg; settings: in vivo
Outline: as §2

[7] = Chemical stability of the compound after 4 hrs by ITLC-SG analysis; assay type: physicochemical
Outline: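 After Al18F labeling (pH 4 sodium acetate buffer, 110 °C, 10 min), stability of the labeled conjugate was followed in the labeling medium at room temperature for 240 min. Decomposition was checked by ITLC-SG; unbound [18F]AlF stays at the origin, the labeled peptide runs to the solvent front.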

[8] = Stability of the compound in human serum for 4 hrs by ITLC-SG analysis; assay type: ADME, cell-free
Outline: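 Labeled conjugate was incubated in human serum at 37 °C for 240 min. Decomposition was checked by ITLC-SG; unbound [18F]AlF stays at the origin, the labeled peptide runs to the solvent front.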

Spleen [9] = experiment: Drug uptake in spleen of BALB/c nude mouse xenografted with human U87MG cells over expressing […] integrin at 0.148 MBq/0.1 mL after 60 mins by gamma counting in presence of 3 mg/kg c(RGDyk); assay type: ADME, organism-based, U-87MG ATCC; parameters: dose 3 mg/kg; settings: in vivo, 1 h
Outline: as §1

Intestine [10] = experiment: Drug uptake in intestine of BALB/c nude mouse xenografted with human U87MG cells over expressing […] integrin at 0.148 MBq/0.1 mL, iv after 60 mins by gamma counting; assay type: ADME, organism-based, U-87MG ATCC; settings: in vivo, 1 h
Outline: as §1

[11] = Drug uptake in human U87MG cells over expressing […] integrin xenografted in BALB/c nude mouse tumor at 11.1 MBq/0.1 mL, iv after 1 hr by PET/CT imaging; assay type: ADME, organism-based, Neoplasm, U-87MG ATCC; settings: in vivo
Outline: as §2

Liver [12] = experiment: Drug uptake in liver of BALB/c nude mouse xenografted with human U87MG cells over expressing […] integrin at 0.148 MBq/0.1 mL after 60 mins by gamma counting in presence of 3 mg/kg c(RGDyk); assay type: ADME, organism-based, U-87MG ATCC; parameters: dose 3 mg/kg; settings: in vivo, 1 h
Outline: as §1

Bone [13] = experiment: Drug uptake in bone of BALB/c nude mouse xenografted with human U87MG cells over expressing […] integrin at 0.148 MBq/0.1 mL, iv after 60 mins by gamma counting; assay type: ADME, organism-based, Bone element, U-87MG ATCC; settings: in vivo, 1 h
Outline: as §1

Muscle tissue [14] = experiment: Drug uptake in muscle of BALB/c nude mouse xenografted with human U87MG cells over expressing […] integrin at 0.148 MBq/0.1 mL after 60 mins by gamma counting in presence of 3 mg/kg c(RGDyk); assay type: ADME, organism-based, U-87MG ATCC; parameters: dose 3 mg/kg; settings: in vivo, 1 h
Outline: as §1

Heart [15] = experiment: Drug uptake in heart of BALB/c nude mouse xenografted with human U87MG cells over expressing […] integrin at 0.148 MBq/0.1 mL, iv after 60 mins by gamma counting; assay type: ADME, organism-based, U-87MG ATCC; settings: in vivo, 1 h
Outline: as §1

[16] = Drug uptake in human U87MG cells over expressing […] integrin xenografted in BALB/c nude mouse tumor at 0.148 MBq/0.1 mL after 1 hr by gamma counting in presence of 3 mg/kg c(RGDyk); assay type: ADME, organism-based, Neoplasm, U-87MG ATCC; parameters: dose 3 mg/kg; settings: in vivo
Outline: as §1

Stomach [17] = experiment: Drug uptake in stomach of BALB/c nude mouse xenografted with human U87MG cells over expressing […] integrin at 0.148 MBq/0.1 mL after 60 mins by gamma counting in presence of 3 mg/kg c(RGDyk); assay type: ADME, organism-based, U-87MG ATCC; parameters: dose 3 mg/kg; settings: in vivo, 1 h
Outline: as §1

Kidney [18] = experiment: Drug uptake in kidney of BALB/c nude mouse xenografted with human U87MG cells over expressing […] integrin at 0.148 MBq/0.1 mL after 60 mins by gamma counting in presence of 3 mg/kg c(RGDyk); assay type: ADME, organism-based, U-87MG ATCC; parameters: dose 3 mg/kg; settings: in vivo, 1 h
Outline: as §1

Pancreas [19] = experiment: Drug uptake in pancreas of BALB/c nude mouse xenografted with human U87MG cells over expressing […] integrin at 0.148 MBq/0.1 mL, iv after 60 mins by gamma counting; assay type: ADME, organism-based, U-87MG ATCC; settings: in vivo, 1 h
Outline: as §1

Stomach [20] = experiment: Drug uptake in stomach of BALB/c nude mouse xenografted with human U87MG cells over expressing […] integrin at 0.148 MBq/0.1 mL, iv after 60 mins by gamma counting; assay type: ADME, organism-based, U-87MG ATCC; settings: in vivo, 1 h
Outline: as §1

Urinary bladder = experiment: Drug uptake in bladder of BALB/c nude mouse xenografted with human U87MG cells over expressing […] integrin at 11.1 MBq/0.1 mL, iv after 1 to 2 hrs by PET/CT imaging; assay type: ADME, organism-based, U-87MG ATCC; settings: in vivo
Outline: as §2

Kidney [21] = experiment: Drug uptake in kidney of BALB/c nude mouse xenografted with human U87MG cells over expressing […] integrin at 0.148 MBq/0.1 mL, iv after 60 mins by gamma counting; assay type: ADME, organism-based, U-87MG ATCC; settings: in vivo, 1 h
Outline: as §1

[22] = Drug uptake in human U87MG cells over expressing […] integrin xenografted BALB/c nude mouse tumor at 0.148 MBq/0.1 mL, iv after 60 mins by gamma counting; assay type: ADME, organism-based, Neoplasm, U-87MG ATCC; settings: in vivo, 1 h
Outline: as §1

Lung [23] = experiment: Drug uptake in lung of BALB/c nude mouse xenografted with human U87MG cells over expressing […] integrin at 0.148 MBq/0.1 mL, iv after 60 mins by gamma counting; assay type: ADME, organism-based, U-87MG ATCC; settings: in vivo, 1 h
Outline: as §1

Blood [24] = experiment: Drug uptake in blood of BALB/c nude mouse xenografted with human U87MG cells overexpressing […] integrin at 0.148 MBq/0.1 mL after 60 mins by gamma counting in presence of 3 mg/kg c(RGDyk); assay type: ADME, organism-based, U-87MG ATCC; parameters: dose 3 mg/kg; settings: in vivo, 1 h
Outline: as §1

Muscle tissue [25] = experiment: Drug uptake in muscle of BALB/c nude mouse xenografted with human U87MG cells over expressing […] integrin at 0.148 MBq/0.1 mL, iv after 60 mins by gamma counting; assay type: ADME, organism-based, U-87MG ATCC; settings: in vivo, 1 h
Outline: as §1

Heart [26] = experiment: Drug uptake in heart of BALB/c nude mouse xenografted with human U87MG cells over expressing […] integrin at 0.148 MBq/0.1 mL after 60 mins by gamma counting in presence of 3 mg/kg c(RGDyk); assay type: ADME, organism-based, U-87MG ATCC; parameters: dose 3 mg/kg; settings: in vivo, 1 h
Outline: as §1

Pancreas [27] = experiment: Drug uptake in pancreas of BALB/c nude mouse xenografted with human U87MG cells over expressing […] integrin at 0.148 MBq/0.1 mL after 60 mins by gamma counting in presence of 3 mg/kg c(RGDyk); assay type: ADME, organism-based, U-87MG ATCC; parameters: dose 3 mg/kg; settings: in vivo, 1 h
Outline: as §1

Liver [28] = experiment: Drug uptake in liver of BALB/c nude mouse xenografted with human U87MG cells over expressing […] integrin at 0.148 MBq/0.1 mL, iv after 60 mins by gamma counting; assay type: ADME, organism-based, U-87MG ATCC; settings: in vivo, 1 h
Outline: as §1

Lung [29] = experiment: Drug uptake in lung of BALB/c nude mouse xenografted with human U87MG cells over expressing […] integrin at 0.148 MBq/0.1 mL after 60 mins by gamma counting in presence of 3 mg/kg c(RGDyk); assay type: ADME, organism-based, U-87MG ATCC; parameters: dose 3 mg/kg; settings: in vivo, 1 h
Outline: as §1

Spleen [30] = experiment: Drug uptake in spleen of BALB/c nude mouse xenografted with human U87MG cells over expressing […] integrin at 0.148 MBq/0.1 mL, iv after 60 mins by gamma counting; assay type: ADME, organism-based, U-87MG ATCC; settings: in vivo, 1 h
Outline: as §1

N=C(N)NCCC[C@@H]1NC(=O)[C@H](CCCCNC(=S)Nc2ccc(CN3CCN4CCN(CC3)CC(=O)[O][Al]([18F])[O]C(=O)C4)cc2)NC(=O)[C@@H](Cc2ccc(O)cc2)NC(=O)[C@H](CC(=O)O)NC(=O)CNC1=O
Not Active: Drug uptake (Intestine [2]) | Drug uptake (Bone [3]) | Drug uptake (Spleen [9]) | Drug uptake (Liver [12]) | Drug uptake (Muscle tissue [14]) | Drug uptake (Stomach [17]) | Drug uptake (Kidney [18]) | Drug uptake (Blood [24]) | Drug uptake (Heart [26]) | Drug uptake (Pancreas [27]) | Drug uptake (Lung [29])
0.72: SUV [6]
3.77: SUV [4]
4.41 % ID/g: Drug uptake [22]
7.42: SUV [11]
1.33 % ID/g: Drug uptake [16]
Active: Drug uptake (Blood [5]) | Drug uptake (Intestine [10]) | Drug uptake (Bone [13]) | Drug uptake (Heart [15]) | Drug uptake (Pancreas [19]) | Drug uptake (Stomach [20]) | Drug uptake (Urinary bladder) | Drug uptake (Kidney [21]) | Drug uptake (Lung [23]) | Drug uptake (Muscle tissue [25]) | Drug uptake (Liver [28]) | Drug uptake (Spleen [30])
> 95%: remaining at 4 h [7] | remaining at 4 h [8]
0.42: SUV [1]
